Active and inactive are the calls of the source.
Tests used:
[1] = Induction of reactive oxygen generation assessed as quantum yield of singlet oxygen generation in O2 saturated D2O containing 0.1% DMSO by spectrometry; format: physicochemical
Procedure, shortened: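 Photosensitizer in D2O with 0.1% DMSO, absorbance set to 0.4 at its excitation wavelength, oxygen-purged 1 min; singlet-oxygen luminescence recorded with NIR photomultiplier cooled to 193 K; TPPS as reference.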

Liver = assay: Drug uptake in BALB/c mouse liver implanted with mouse 4T1 cells assessed per gram of tissue at 0.18 mg/kg, ip after 48 hrs by HPLC-based fluorescence analysis; format: ADME, organism-based; details: in vivo
Procedure, shortened: (§1)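 Female BALB/c mice bearing 4T1 thigh tumours received an i.p. dose in ethanol/PEG400/H2O (2/3/5) with 0.1% DMSO, or in saline, and were kept dark until killed. Tissues were weighed (100 mg), homogenised in CH3OH/DMSO/H2O (32/8/1) and centrifuged twice at 2300×g at 4°C. Supernatants were analysed by HPLC with fluorescence detection (λex 404/λem 654 nm or λex 400/λem 666 nm). n = 3 per time point.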

4T1 [2] = assay: Drug uptake in mouse 4T1 cells implanted in BALB/c mouse assessed per gram of tissue at 0.18 mg/kg, ip after 12 hrs by HPLC-based fluorescence analysis; format: ADME, organism-based; details: in vivo
Procedure, shortened: (§2)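 Female BALB/c mice with 4T1 cells (1 × 10^6 in HBSS) implanted in left rear thigh; single i.p. dose, 7 in ethanol/PEG400/H2O (2/3/5) with 0.1% DMSO, mono-L-aspartyl chlorin e6 in saline; kept dark until sacrifice. Tissues washed, frozen, homogenized in CH3OH/DMSO/H2O (32/8/1), centrifuged 2300×g; supernatant analysed by HPLC with fluorescence detection; three animals per time point.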

Zone of skin [3] = assay: Drug uptake in BALB/c mouse skin implanted with mouse 4T1 cells assessed per gram of tissue at 0.18 mg/kg, ip after 24 hrs by HPLC-based fluorescence analysis; format: ADME, organism-based; details: in vivo; procedure, shortened: as §2
4T1 [4] = assay: Antitumor activity against mouse 4T1 cells implanted in BALB/c mouse at 0.045 mg/kg, ip assessed as tumor growth inhibition administered for 48 hrs followed by irradiation at 40 mW/cm2 measured after 7 days; format: functional, organism-based
Procedure, shortened: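 Female BALB/c mice carried 4T1 thigh tumours (1 × 10^6 cells) of 50–60 mm3. They were dosed i.p. at 250–31.25 nmol·kg−1 in ethanol/PEG400/H2O (2/3/5) containing 0.1% DMSO and kept dark. At 48 h the tumour was irradiated with a 100-W halogen lamp at 40 mW·cm−2 for 20.1 min. Tumour size was measured daily by caliper as length × width²/2 and normalised to day 0.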

Urinary bladder [5] = assay: Drug uptake in BALB/c mouse bladder implanted with mouse 4T1 cells assessed per gram of tissue at 0.18 mg/kg, ip after 72 hrs by HPLC-based fluorescence analysis; format: ADME, organism-based; details: in vivo; procedure, shortened: as §1
[6] = Drug uptake in mitochondria of human Hela cells at 0.5 uM preincubated for 24 hrs followed by MitoTracker Green FM addition for 30 mins by CSLM analysis; format: ADME; details: 0.5 h
Procedure, shortened: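 HeLa cells (1 × 10^4) plated 24 h, incubated 24 h with 0.5 µM final photosensitizer (1% DMSO), washed, stained 30 min with 250 nM MitoTracker Green FM in HBSS at 37°C, fixed in 4% paraformaldehyde. Confocal imaging: red λex 488/λem 650 nm; green λex 488/λem 505–530 nm.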

[7] = Drug uptake in BALB/c mouse small intestine implanted with mouse 4T1 cells assessed per gram of tissue at 0.18 mg/kg, ip after 24 hrs by HPLC-based fluorescence analysis; format: ADME, organism-based; details: in vivo; procedure, shortened: as §2
Urinary bladder [8] = assay: Drug uptake in BALB/c mouse bladder implanted with mouse 4T1 cells assessed per gram of tissue at 0.18 mg/kg, ip after 12 hrs by HPLC-based fluorescence analysis; format: ADME, organism-based; details: in vivo; procedure, shortened: as §1
[9] = Induction of reactive oxygen generation assessed as quantum yield of hydrogen peroxide generation in O2 saturated PBS containing 1% DMSO under photoirradiation by spectrometry relative to control hematoporphyrin; format: physicochemical; details: buffer
Procedure, shortened: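 Photosensitizer (1.00 µM) with HPF (2.00 µM) in PBS containing 1% DMSO, oxygenated 1 min, irradiated with 100-W halogen lamp through λ>500 nm cutoff filter at 37°C; hematoporphyrin as reference.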

Stomach [10] = assay: Drug uptake in BALB/c mouse stomach implanted with mouse 4T1 cells assessed per gram of tissue at 0.18 mg/kg, ip after 6 hrs by HPLC-based fluorescence analysis; format: ADME, organism-based; details: in vivo; procedure, shortened: as §2
Zone of skin [11] = assay: Drug uptake in BALB/c mouse skin implanted with mouse 4T1 cells assessed per gram of tissue at 0.18 mg/kg, ip after 12 hrs by HPLC-based fluorescence analysis; format: ADME, organism-based; details: in vivo; procedure, shortened: as §2
[12] = Drug uptake in BALB/c mouse small intestine implanted with mouse 4T1 cells assessed per gram of tissue at 0.18 mg/kg, ip after 12 hrs by HPLC-based fluorescence analysis; format: ADME, organism-based; details: in vivo; procedure, shortened: as §2
4T1 [13] = assay: Drug uptake in mouse 4T1 cells implanted in BALB/c mouse assessed per gram of tissue at 0.18 mg/kg, ip after 6 hrs by HPLC-based fluorescence analysis; format: ADME, organism-based; details: in vivo; procedure, shortened: as §2
Stomach [14] = assay: Drug uptake in BALB/c mouse stomach implanted with mouse 4T1 cells assessed per gram of tissue at 0.18 mg/kg, ip after 48 hrs by HPLC-based fluorescence analysis; format: ADME, organism-based; details: in vivo; procedure, shortened: as §2
Plasma = assay: Drug uptake in BALB/c mouse plasma implanted with mouse 4T1 cells at 0.045 mg/kg, ip after 1 to 24 hrs by HPLC analysis; format: ADME, organism-based; details: in vivo
Muscle tissue = assay: Drug uptake in BALB/c mouse muscle implanted with mouse 4T1 cells assessed per gram of tissue at 0.18 mg/kg, ip after 24 hrs by HPLC-based fluorescence analysis; format: ADME, organism-based; details: in vivo; procedure, shortened: as §1
4T1 [15] = assay: Antiangiogenic activity against mouse 4T1 cells implanted in BALB/c mouse at 0.045 mg/kg, ip administered for 48 hrs followed by irradiation at 48 J/cm2 measured after 6 days by hematoxylin/eosin-staining based microscopic analysis; format: functional, organism-based
Procedure, shortened: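 4T1 cells (1 × 10^6 in HBSS) were implanted in the left rear thigh of female BALB/c mice. At 48 h after i.p. dosing at 31.25 nmol·kg−1 in ethanol/PEG400/H2O (2/3/5) with 0.1% DMSO, the tumour was irradiated with a 100-W halogen lamp (λ > 500 nm, 48 J·cm−2). Skin with tumour was taken 6 days later, fixed in 4% paraformaldehyde, paraffin-embedded, cut into 7-µm sections, H&E-stained and examined by light microscopy.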

Kidney = assay: Drug uptake in BALB/c mouse kidney implanted with mouse 4T1 cells assessed per gram of tissue at 0.18 mg/kg, ip after 12 hrs by HPLC-based fluorescence analysis; format: ADME, organism-based; details: in vivo; procedure, shortened: as §1
[16] = Drug uptake in BALB/c mouse large intestine implanted with mouse 4T1 cells assessed per gram of tissue at 0.18 mg/kg, ip after 24 hrs by HPLC-based fluorescence analysis; format: ADME, organism-based; details: in vivo; procedure, shortened: as §1
Heart = assay: Drug uptake in BALB/c mouse heart implanted with mouse 4T1 cells assessed per gram of tissue at 0.18 mg/kg, ip after 24 hrs by HPLC-based fluorescence analysis; format: ADME, organism-based; details: in vivo; procedure, shortened: as §1
Spleen = assay: Drug uptake in BALB/c mouse spleen implanted with mouse 4T1 cells assessed per gram of tissue at 0.18 mg/kg, ip after 72 hrs by HPLC-based fluorescence analysis; format: ADME, organism-based; details: in vivo; procedure, shortened: as §2

Activity [1]: 0.25
Drug uptake (Liver): 9 ng
Drug uptake (4T1 [2]): 4 ng/g
Drug uptake (Zone of skin [3]): 0 ng
Drug uptake (Urinary bladder [5]): 8 ng
Drug uptake [6]: Active
Drug uptake [7]: 39 ng/g
Drug uptake (Urinary bladder [8]): 95 ng/g
Ratio [9]: 0.18
Drug uptake (Stomach [10]): 48 ng/g
Drug uptake (Zone of skin [11]): 0 ng
Drug uptake [12]: 80 ng
Drug uptake (4T1 [13]): 5 ng
Drug uptake (Stomach [14]): 6 ng
Drug uptake (Plasma): Active
Drug uptake (Muscle tissue): 1.2 ng
Drug uptake (Kidney): 25 ng
Drug uptake [16]: 60 ng/g
Drug uptake (Heart): 6.1 ng/g
Drug uptake (Spleen): 8 ng
Compound: CN1CC2C3=N/C(=C(/c4c(F)c(F)c(S[C@@H]5O[C@H](CO)[C@@H](O)[C@H](O)[C@H]5O)c(F)c4F)C4=N/C(=C(/c5c(F)c(F)c(F)c(F)c5F)c5ccc([nH]5)/C(c5c(F)c(F)c(S[C@@H]6O[C@H](CO)[C@@H](O)[C@H](O)[C@H]6O)c(F)c5F)=C5/C=CC(=N5)C3c3c(F)c(F)c(F)c(F)c3F)C=C4)C2C1 (some centres not stated)
Activity (4T1 [4]): Active
Activity (4T1 [15]): Active
